How the values were obtained:
Type in all cases: functional
[1] = system: Bacillus cereus; experiment: Antibacterial activity against Bacillus cereus N190 after 18 hrs by agar dilution method
How it was run: (§1)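 Agar-dilution MIC against Gram-positive strains. Compounds in DMSO, geometric dilutions giving final 100−0.75 mg/L in Mueller Hinton agar. Strains grown 18 h at 37 °C in trypticase soy broth, diluted in sterile water, spotted by Steers inoculator (about 1000 UFC/spot). Plates incubated 18 h at 37 °C; DMSO blank; ofloxacin positive control. MIC = lowest concentration with no visible growth.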

[2] = system: Enterococcus casseliflavus; experiment: Antibacterial activity against Enterococcus casseliflavus N487 after 18 hrs by agar dilution method; how it was run: as §1
[3] = system: Staphylococcus saprophyticus; experiment: Antibacterial activity against Staphylococcus saprophyticus E260 after 18 hrs by agar dilution method; how it was run: as §1
[4] = system: Enterococcus faecium; experiment: Antibacterial activity against Enterococcus faecium N733 after 18 hrs by agar dilution method; how it was run: as §1
[5] = system: Listeria monocytogenes; experiment: Antibacterial activity against Listeria monocytogenes CIP 103575 after 18 hrs by agar dilution method; how it was run: as §1
[6] = system: Staphylococcus epidermidis; experiment: Antibacterial activity against Staphylococcus epidermidis CIP 53124 after 18 hrs by agar dilution method; how it was run: as §1
[7] = system: Enterococcus faecium; experiment: Antibacterial activity against Enterococcus faecium N823 after 18 hrs by agar dilution method; how it was run: as §1
[8] = system: Enterococcus casseliflavus; experiment: Antibacterial activity against Enterococcus casseliflavus CIP 103018 after 18 hrs by agar dilution method; how it was run: as §1
[9] = system: Streptococcus agalactiae; experiment: Antibacterial activity against Streptococcus agalactiae CIP 103227 after 18 hrs by agar dilution method; details: ATCC 13813; how it was run: as §1
[10] = system: Staphylococcus haemolyticus; experiment: Antibacterial activity against Staphylococcus haemolyticus CIP 8156 after 18 hrs by agar dilution method; how it was run: as §1
[11] = system: Bacillus cereus; experiment: Antibacterial activity against Bacillus cereus CIP 6624 after 18 hrs by agar dilution method; how it was run: as §1
[12] = system: Enterococcus faecalis; experiment: Antibacterial activity against Enterococcus faecalis CIP 104676 after 18 hrs by agar dilution method; how it was run: as §1
[13] = system: Listeria monocytogenes; experiment: Antibacterial activity against Listeria monocytogenes N851 after 18 hrs by agar dilution method; how it was run: as §1
[14] = system: Enterococcus hirae; experiment: Antibacterial activity against Enterococcus hirae CIP 5855 after 18 hrs by agar dilution method; how it was run: as §1
[15] = system: Staphylococcus aureus; experiment: Antibacterial activity against Staphylococcus aureus ATCC 25923 after 18 hrs by agar dilution method; how it was run: as §1
[16] = system: Staphylococcus saprophyticus; experiment: Antibacterial activity against Staphylococcus saprophyticus CIP 76125 after 18 hrs by agar dilution method; how it was run: as §1
[17] = system: Bacillus cereus; experiment: Antibacterial activity against Bacillus cereus N258 after 18 hrs by agar dilution method; how it was run: as §1
[18] = system: Corynebacterium striatum; experiment: Antibacterial activity against Corynebacterium striatum N840 after 18 hrs by agar dilution method; how it was run: as §1
[19] = system: Enterococcus faecalis; experiment: Antibacterial activity against Enterococcus faecalis N520 after 18 hrs by agar dilution method; how it was run: as §1
[20] = system: Enterococcus durans; experiment: Antibacterial activity against Enterococcus durans CIP 104999 after 18 hrs by agar dilution method; how it was run: as §1
[21] = system: Listeria monocytogenes; experiment: Antibacterial activity against Listeria monocytogenes N836 after 18 hrs by agar dilution method; how it was run: as §1
[22] = system: Enterococcus faecalis; experiment: Antibacterial activity against Enterococcus faecalis N491 after 18 hrs by agar dilution method; how it was run: as §1
[23] = system: Staphylococcus aureus; experiment: Antibacterial activity against Staphylococcus aureus CIP 53156 after 18 hrs by agar dilution method; how it was run: as §1
[24] = system: Staphylococcus lugdunensis; experiment: Antibacterial activity against Staphylococcus lugdunensis ATCC 43809 after 18 hrs by agar dilution method; how it was run: as §1
[25] = system: Staphylococcus intermedius; experiment: Antibacterial activity against Staphylococcus intermedius N987 after 18 hrs by agar dilution method; how it was run: as §1
[26] = system: Listeria monocytogenes; experiment: Antibacterial activity against Listeria monocytogenes N783 after 18 hrs by agar dilution method; how it was run: as §1
[27] = system: Enterococcus faecium; experiment: Antibacterial activity against Enterococcus faecium N507 after 18 hrs by agar dilution method; how it was run: as §1
[28] = system: Bacillus cereus; experiment: Antibacterial activity against Bacillus cereus N349 after 18 hrs by agar dilution method; how it was run: as §1
[29] = system: Enterococcus faecalis; experiment: Antibacterial activity against Enterococcus faecalis N518 after 18 hrs by agar dilution method; how it was run: as §1
[30] = system: Mammaliicoccus sciuri; experiment: Antibacterial activity against Staphylococcus sciuri N993 after 18 hrs by agar dilution method; how it was run: as §1
[31] = system: Staphylococcus aureus; experiment: Antibacterial activity against Staphylococcus aureus CIP 483 after 18 hrs by agar dilution method; how it was run: as §1
[32] = system: Enterococcus faecium; experiment: Antibacterial activity against Enterococcus faecium N490 after 18 hrs by agar dilution method; how it was run: as §1
[33] = system: Enterococcus faecium; experiment: Antibacterial activity against Enterococcus faecium CIP 107387 after 18 hrs by agar dilution method; how it was run: as §1
[34] = system: Enterococcus avium; experiment: Antibacterial activity against Enterococcus avium CIP 104053 after 18 hrs by agar dilution method; how it was run: as §1
[35] = system: Staphylococcus aureus; experiment: Antibacterial activity against Staphylococcus aureus CIP 53154 after 18 hrs by agar dilution method; how it was run: as §1
[36] = system: Enterococcus gallinarum; experiment: Antibacterial activity against Enterococcus gallinarum N492 after 18 hrs by agar dilution method; how it was run: as §1
[37] = system: Staphylococcus aureus; experiment: Antibacterial activity against Staphylococcus aureus CIP 7625 after 18 hrs by agar dilution method; how it was run: as §1
[38] = system: Enterococcus gallinarum; experiment: Antibacterial activity against Enterococcus gallinarum N489 after 18 hrs by agar dilution method; how it was run: as §1
[39] = system: Staphylococcus aureus; experiment: Antibacterial activity against Staphylococcus aureus ATCC 9144 oxford after 18 hrs by agar dilution method; how it was run: as §1
[40] = system: Staphylococcus aureus; experiment: Antibacterial activity against Staphylococcus aureus CIP 5710 after 18 hrs by agar dilution method; how it was run: as §1
[41] = system: Staphylococcus aureus; experiment: Antibacterial activity against Staphylococcus aureus CRBIP 2121 after 18 hrs by agar dilution method; how it was run: as §1
[42] = system: Bacillus spizizenii; experiment: Antibacterial activity against Bacillus subtilis ATCC 6633 after 18 hrs by agar dilution method; how it was run: as §1
[43] = system: Enterococcus gallinarum; experiment: Antibacterial activity against Enterococcus gallinarum CIP 105985 after 18 hrs by agar dilution method; how it was run: as §1
[44] = system: Enterococcus faecalis; experiment: Antibacterial activity against Enterococcus faecalis CIP 103214 after 18 hrs by agar dilution method; how it was run: as §1
[45] = system: Listeria innocua; experiment: Antibacterial activity against Listeria innocua E044 after 18 hrs by agar dilution method; how it was run: as §1
[46] = system: Enterococcus faecium; experiment: Antibacterial activity against Enterococcus faecium CIP 103014 after 18 hrs by agar dilution method; how it was run: as §1

## GENTAMICIN
[1]
  MIC: 1 µM
[2]
  MIC: 9 µM
[3]
  MIC: < 0.14 µM
[4]
  MIC: > 278 µM
[5]
  MIC: 1 µM
[6]
  MIC: 0.5 µM
[7]
  MIC: > 278 µM
[8]
  MIC: 9 µM
[9]
  MIC: 2 µM
[10]
  MIC: < 0.14 µM
[11]
  MIC: 1 µM
[12]
  MIC: > 278 µM
[13]
  MIC: 1 µM
[14]
  MIC: 35 µM
[15]
  MIC: 1 µM
[16]
  MIC: 0.3 µM
[17]
  MIC: 2 µM
[18]
  MIC: > 278 µM
[19]
  MIC: > 278 µM
[20]
  MIC: 17 µM
[21]
  MIC: 1 µM
[22]
  MIC: > 278 µM
[23]
  MIC: 1 µM
[24]
  MIC: 0.5 µM
[25]
  MIC: 139 µM
[26]
  MIC: 1 µM
[27]
  MIC: > 278 µM
[28]
  MIC: 2 µM
[29]
  MIC: 70 µM
[30]
  MIC: < 0.14 µM
[31]
  MIC: 1 µM
[32]
  MIC: > 278 µM
[33]
  MIC: > 278 µM
[34]
  MIC: 2 µM
[35]
  MIC: 4 µM
[36]
  MIC: 17 µM
[37]
  MIC: 1 µM
[38]
  MIC: 4 µM
[39]
  MIC: 0.5 µM
[40]
  MIC: 1 µM
[41]
  MIC: > 278 µM
[42]
  MIC: 0.3 µM
[43]
  MIC: 17 µM
[44]
  MIC: 35 µM
[45]
  MIC: 1 µM
[46]
  MIC: 17 µM
